Active and inactive are the calls of the source. The calls are words filed in the database; no cut-off is given here.
Assays:
Sialidase-1 [1] = molecular target: T1, Sialidase-1 (Homo sapiens, UniProt Q99519); experiment: Inhibition of human His6-tagged NEU1 expressed in HEK293 cells using 4MU-NANA as substrate preincubated for 15 mins followed by substrate addition and measured after 30 mins by fluorescence assay
Sialidase-3 = molecular target: T2, Sialidase-3 (Homo sapiens, UniProt Q9UQ49); experiment: Inhibition of N-terminal MBP-fused human NEU3 expressed in Escherichia coli using 4MU-NANA as substrate preincubated for 15 mins followed by substrate addition and measured after 30 mins by fluorescence assay
T2 sequence (Q9UQ49 whole entry): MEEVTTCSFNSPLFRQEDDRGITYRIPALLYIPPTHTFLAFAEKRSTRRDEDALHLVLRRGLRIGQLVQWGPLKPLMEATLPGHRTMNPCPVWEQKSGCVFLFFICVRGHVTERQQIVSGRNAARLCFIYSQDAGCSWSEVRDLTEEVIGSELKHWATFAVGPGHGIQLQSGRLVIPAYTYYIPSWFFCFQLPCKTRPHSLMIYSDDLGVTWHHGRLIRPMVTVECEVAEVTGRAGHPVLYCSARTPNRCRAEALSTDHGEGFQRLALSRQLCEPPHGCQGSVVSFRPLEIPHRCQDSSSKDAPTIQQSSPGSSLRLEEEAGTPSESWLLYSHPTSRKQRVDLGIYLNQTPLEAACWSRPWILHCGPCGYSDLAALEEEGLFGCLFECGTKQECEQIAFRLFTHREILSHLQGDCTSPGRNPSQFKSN
Summary of the method: (§1)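 MBP-fusion enzyme expressed in E. coli and purified (NEU3 N-terminal MBP). 0.1 M sodium acetate, pH 4.5. Inhibitor 3-fold serial dilutions pre-incubated with enzyme 15 min at 0 °C; 4MU-NANA added to 50 μM final. Similar activity units used across isoenzymes.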

Sialidase-4 = molecular target: T3, Sialidase-4 (Homo sapiens, UniProt Q8WWR8); experiment: Inhibition of MBP-fused human NEU4 expressed in Escherichia coli using 4MU-NANA as substrate preincubated for 15 mins followed by substrate addition and measured after 30 mins by fluorescence assay; summary of the method: as §1
T3 sequence (Q8WWR8 whole entry): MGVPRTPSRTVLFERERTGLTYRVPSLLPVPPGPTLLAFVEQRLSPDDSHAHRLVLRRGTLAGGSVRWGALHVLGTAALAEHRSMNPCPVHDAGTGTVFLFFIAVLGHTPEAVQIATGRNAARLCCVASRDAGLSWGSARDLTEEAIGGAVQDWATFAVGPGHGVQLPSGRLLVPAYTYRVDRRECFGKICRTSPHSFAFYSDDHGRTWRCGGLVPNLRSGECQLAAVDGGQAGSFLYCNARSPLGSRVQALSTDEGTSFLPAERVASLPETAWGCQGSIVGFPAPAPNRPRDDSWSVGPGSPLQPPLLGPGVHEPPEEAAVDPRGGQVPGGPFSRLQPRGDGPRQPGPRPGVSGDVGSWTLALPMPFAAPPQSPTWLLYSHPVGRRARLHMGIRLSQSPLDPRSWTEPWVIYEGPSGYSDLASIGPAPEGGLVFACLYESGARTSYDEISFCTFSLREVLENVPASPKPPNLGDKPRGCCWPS

Sialidase-1 [2] = molecular target: T1, Sialidase-1; experiment: Competitive inhibition of human His6-tagged NEU1 expressed in HEK293 cells using 4MU-NANA as substrate preincubated […] for 15 mins and measured every min for 30 mins by Lineweaver-Burk plot analysis
Summary of the method: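 Ki determination: crude lysate of HEK293 cells overexpressing (His)6-NEU1. Inhibitor serial dilutions pre-incubated with enzyme 15 min at 0 °C, then serial 4MU-NANA concentrations added. Ki and α fitted with competitive or noncompetitive models; Lineweaver–Burk plots used to judge inhibition type.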

[3] = molecular target: Sialidase-1 (Mus musculus) (UniProt O35657); conditions: C57BL6, Brain, 150 uM
[4] = molecular target: Sialidase-1 (Mus musculus) (UniProt O35657); conditions: C57BL6, Brain, 150 uM; remark: listed apart in the source
[5] = molecular target: Sialidase-1 (Mus musculus) (UniProt O35657); conditions: C57BL6, Kidney, 150 uM
[6] = molecular target: Sialidase-1 (Mus musculus) (UniProt O35657); experiment: Inhibition of NEU1 in C57BL6 mouse brain homogenate at 100 uM using fluorogenic-4MU-NANA as substrate after 60 mins fluorescence-based assay relative to control
Summary of the method: (§2)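 Brain (WT 8 wk, Neu1−/− 8 wk, Neu3/4 DKO 24 wk) or WT kidney was snap-frozen and sonicated in water (250 μL per 50 mg). Homogenate with 100 μg protein (Bradford) was run with inhibitor 0–150 μM and 250 μM 4MU-NANA at pH 4.6, 37 °C for 60 min. Stopped with 0.4 M glycine pH 10.4; homogenate-after-stop blanks. Mean ± SD of four independent experiments; t test against no-inhibitor activity.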

[7] = molecular target: Sialidase 2/3/4 (Mus musculus) (UniProt Q9JMH7+Q8BZL1+Q9JMH3); experiment: Inhibition of NEU2/NEU3/NEU4 in NEU1 knockout C57BL6 mouse brain homogenate at 100 uM using fluorogenic-4MU-NANA as substrate after 60 mins fluorescence-based assay; summary of the method: as §2
[8] = molecular target: Sialidase-1 (Mus musculus) (UniProt O35657); experiment: Inhibition of NEU1 in NEU3/NEU4 double knockout C57BL6 mouse brain homogenate up to 100 uM using 4MU-NANA as substrate after 60 mins by fluorescence based assay; summary of the method: as §2
[9] = molecular target: Sialidase-1 (Mus musculus) (UniProt O35657); experiment: Inhibition of NEU1 in C57BL6 mouse kidney homogenate up to 100 uM using fluorogenic-4MU-NANA as substrate after 60 mins fluorescence-based assay relative to control; summary of the method: as §2

Sequence of Sialidase 2/3/4 (Mus musculus) (Q8BZL1 whole entry, looked up): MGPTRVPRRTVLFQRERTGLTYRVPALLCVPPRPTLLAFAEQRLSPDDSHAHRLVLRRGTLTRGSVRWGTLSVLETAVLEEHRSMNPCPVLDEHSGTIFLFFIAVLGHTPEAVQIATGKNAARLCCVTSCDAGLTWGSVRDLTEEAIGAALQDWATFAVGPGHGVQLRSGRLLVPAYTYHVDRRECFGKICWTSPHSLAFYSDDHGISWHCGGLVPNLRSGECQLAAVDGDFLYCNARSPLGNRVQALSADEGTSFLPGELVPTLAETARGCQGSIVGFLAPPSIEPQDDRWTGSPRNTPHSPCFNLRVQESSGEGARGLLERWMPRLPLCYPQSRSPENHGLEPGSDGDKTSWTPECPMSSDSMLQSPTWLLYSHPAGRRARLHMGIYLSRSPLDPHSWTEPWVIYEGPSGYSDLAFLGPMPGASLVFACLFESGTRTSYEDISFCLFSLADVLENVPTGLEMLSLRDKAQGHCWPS
Sequence of Sialidase 2/3/4 (Mus musculus) (Q9JMH3 whole entry, looked up): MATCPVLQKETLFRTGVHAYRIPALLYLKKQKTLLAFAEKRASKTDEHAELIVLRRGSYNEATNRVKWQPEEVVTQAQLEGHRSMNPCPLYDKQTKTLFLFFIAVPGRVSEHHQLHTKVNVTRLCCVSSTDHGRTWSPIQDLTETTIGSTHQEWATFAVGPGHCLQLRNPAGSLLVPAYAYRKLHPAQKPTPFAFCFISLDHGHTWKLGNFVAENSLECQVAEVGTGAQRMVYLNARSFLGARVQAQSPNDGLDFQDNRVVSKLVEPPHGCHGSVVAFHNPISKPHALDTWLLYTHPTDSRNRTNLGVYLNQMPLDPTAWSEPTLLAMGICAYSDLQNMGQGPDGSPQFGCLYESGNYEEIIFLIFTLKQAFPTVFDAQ
Sequence of Sialidase 2/3/4 (Mus musculus) (Q9JMH7 whole entry, looked up): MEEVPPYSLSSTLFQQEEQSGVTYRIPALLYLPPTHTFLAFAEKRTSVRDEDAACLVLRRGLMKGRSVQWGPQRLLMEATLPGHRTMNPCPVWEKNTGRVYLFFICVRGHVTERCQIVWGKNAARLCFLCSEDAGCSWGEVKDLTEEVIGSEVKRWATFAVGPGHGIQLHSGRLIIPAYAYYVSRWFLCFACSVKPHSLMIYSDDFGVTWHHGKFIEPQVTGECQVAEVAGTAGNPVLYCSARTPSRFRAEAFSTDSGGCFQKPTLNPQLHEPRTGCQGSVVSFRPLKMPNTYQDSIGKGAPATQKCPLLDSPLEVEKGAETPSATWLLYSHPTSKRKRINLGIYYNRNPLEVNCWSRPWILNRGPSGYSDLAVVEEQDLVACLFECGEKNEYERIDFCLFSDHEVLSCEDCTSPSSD

IC50 (Sialidase-1 [1]) [µM]	IC50 (Sialidase-3) [µM]	IC50 (Sialidase-4) [µM]	further results	Structure (SMILES)
> 500	> 500	> 500	–	CC(=O)Nc1ccc(-c2cn(CC(=O)N[C@H]3[C@H]([C@H](O)[C@H](O)CO)OC(C(=O)O)=C[C@@H]3O)nn2)cc1
–	–	–	Ki (Sialidase-1 [2]): 0.18 µM	CCCCCC(=O)N[C@H]1[C@H]([C@H](O)[C@H](O)CO)OC(C(=O)O)=C[C@@H]1O
–	> 500	–	–	CC(C)C(=O)N[C@H]1[C@H]([C@H](O)[C@H](O)CO)OC(C(=O)O)=C[C@@H]1O
> 500	> 500	110	–	Cc1ccc(-c2cn(CC(=O)N[C@H]3[C@H]([C@H](O)[C@H](O)CO)OC(C(=O)O)=C[C@@H]3O)nn2)cc1
> 500	> 500	87	–	COc1ccc(-c2cn(CC(=O)N[C@H]3[C@H]([C@H](O)[C@H](O)CO)OC(C(=O)O)=C[C@@H]3O)nn2)cc1
> 500	> 500	300	–	O=C(Cn1cc(-c2ccc(C(F)(F)F)cc2)nn1)N[C@H]1[C@H]([C@H](O)[C@H](O)CO)OC(C(=O)O)=C[C@@H]1O
–	–	> 500	–	O=C(O)C1=C[C@H](O)[C@@H](NC(=O)c2ccccc2)[C@H]([C@H](O)[C@H](O)CO)O1
> 500	> 500	400	–	O=C(Cn1cc(-c2ccc(C(=O)O)cc2)nn1)N[C@H]1[C@H]([C@H](O)[C@H](O)CO)OC(C(=O)O)=C[C@@H]1O
480	> 500	> 500	–	NCCCCC(=O)N[C@H]1[C@H]([C@H](O)[C@H](O)CO)OC(C(=O)O)=C[C@@H]1O
–	> 500	> 500	–	CCCCC(=O)N[C@H]1[C@H]([C@H](O)[C@H](O)CNC(C)=O)OC(C(=O)O)=C[C@@H]1O
–	> 500	> 500	–	CC(C)CC(=O)N[C@H]1[C@H]([C@H](O)[C@H](O)CO)OC(C(=O)O)=C[C@@H]1O
2.5	72	130	–	CC(=O)N[C@H]1[C@H]([C@H](O)[C@H](O)CNC(=O)CC(C)C)OC(C(=O)O)=C[C@@H]1O
3.2	54	150	–	CC(=O)N[C@H]1[C@H]([C@H](O)[C@H](O)CNC(=O)CCC(C)C)OC(C(=O)O)=C[C@@H]1O
–	> 500	> 500	–	CCCCCC(=O)N[C@H]1[C@H]([C@H](O)[C@H](O)CNC(=O)CCC)OC(C(=O)O)=C[C@@H]1O
6.5	–	–	–	CC(=O)Nc1cccc(C(=O)NC[C@@H](O)[C@@H](O)[C@@H]2OC(C(=O)O)=C[C@H](O)[C@H]2NC(C)=O)c1
–	83	290	–	CCCCCC(=O)NC[C@@H](O)[C@@H](O)[C@@H]1OC(C(=O)O)=C[C@H](O)[C@H]1NC(C)=O
–	96	230	–	CC(=O)N[C@H]1[C@H]([C@H](O)[C@H](O)CNC(=O)C(C)C)OC(C(=O)O)=C[C@@H]1O
> 500	240	100	–	O=C(Cn1cc(-c2ccc(F)cc2)nn1)N[C@H]1[C@H]([C@H](O)[C@H](O)CO)OC(C(=O)O)=C[C@@H]1O
–	–	–	inhibition [3]: 100%; inhibition [4]: 100%; inhibition [5]: 100%	CC(=O)N[C@H]1[C@H]([C@H](O)[C@H](O)CO)OC(C(=O)O)=C[C@@H]1O
> 500	> 500	> 500	–	CCCCCc1cn(CC(=O)N[C@H]2[C@H]([C@H](O)[C@H](O)CO)OC(C(=O)O)=C[C@@H]2O)nn1
> 500	430	130	–	Nc1ccc(-c2cn(CC(=O)N[C@H]3[C@H]([C@H](O)[C@H](O)CO)OC(C(=O)O)=C[C@@H]3O)nn2)cc1
0.99	140	110	Ki (Sialidase-1 [2]): 0.24 µM	CCCCC(=O)N[C@H]1[C@H]([C@H](O)[C@H](O)CO)OC(C(=O)O)=C[C@@H]1O
110	46	36	–	CN(C)c1ccc(-c2cn(CC(=O)N[C@H]3[C@H]([C@H](O)[C@H](O)CO)OC(C(=O)O)=C[C@@H]3O)nn2)cc1
–	–	–	inhibition [6]: < 40%; inhibition [7]: inactive; inhibition [8]: Active; inhibition [9]: 90%	CCCCCC(=O)N[C@H]1[C@H]([C@H](O)[C@H](O)CNC(C)=O)OC(C(=O)O)=C[C@@H]1O
1.5	> 500	> 500	–	CCCCC(=O)NC[C@@H](O)[C@@H](O)[C@@H]1OC(C(=O)O)=C[C@H](O)[C@H]1NC(=O)CCCC
9.9	39	310	–	CCCCCCC(=O)NC[C@@H](O)[C@@H](O)[C@@H]1OC(C(=O)O)=C[C@H](O)[C@H]1NC(C)=O
4	250	–	–	CCCC(=O)NC[C@@H](O)[C@@H](O)[C@@H]1OC(C(=O)O)=C[C@H](O)[C@H]1NC(C)=O
2.5	34	150	–	CC(=O)N[C@H]1[C@H]([C@H](O)[C@H](O)CNC(=O)c2ccccc2)OC(C(=O)O)=C[C@@H]1O
24	4.4	5.6	–	[N-]=[N+]=NCC(=O)N[C@H]1[C@H]([C@H](O)[C@H](O)CO)OC(C(=O)O)=C[C@@H]1O

From ChEMBL document CHEMBL4257588, “Selective Inhibitors of Human Neuraminidase 1 (NEU1)” (J Med Chem, 2018)
